Reference: ChEMBL document CHEMBL1275524, “Activities of antifungal agents against yeasts and filamentous fungi: assessment according to the methodology of the European Committee on Antimicrobial Susceptibility Testing” (2008)
In brackets after ≈: the same amount, converted by molar mass.

Columns and labels:
Trichosporon inkin [1] = test: Antifungal activity against Trichosporon inkin by EUCAST method; format: functional
Method in brief: (§1)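 Nonfermentative yeasts were tested by the EUCAST microdilution recommendations with one change: plates were sealed and agitated at 350 rpm and 30°C for 48 h.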

Sporothrix schenckii = test: Antifungal activity against Sporothrix schenckii; format: functional
Method in brief: (§2)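 Broth microdilution following the EUCAST reference procedure for spore-forming moulds, in flat-bottom plates with RPMI 1640 plus 2% glucose. Inoculum was 2 × 10^5 to 5 × 10^5 CFU/ml. MICs were read visually at 24 and 48 h as 100% growth reduction versus a drug-free control for polyenes and azoles. MEC was used for caspofungin. Tests were run in duplicate and repeated twice.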

Saccharomyces cerevisiae [2] = test: Antifungal activity against Saccharomyces cerevisiae; format: functional
Method in brief: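 Broth microdilution following EUCAST for fermentative yeasts, in flat-bottom plates with RPMI 1640 plus 2% glucose. Inoculum was 0.5 × 10^5 to 2.5 × 10^5 CFU/ml. End points were read spectrophotometrically at 24 h: ≥90% growth reduction versus a drug-free control for amphotericin B, and 50% OD reduction for azoles and caspofungin. MFC was the lowest concentration giving 99% killing.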

[3] = Antifungal activity against Cryptococcus neoformans var. neoformans; format: functional; details: Cryptococcus deneoformans
Method in brief: (§3)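 EUCAST yeast microdilution, modified for nonfermentative yeasts: plates were sealed and agitated at 350 rpm and 30°C for 48 h.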

Clavispora lusitaniae [4] = test: Antifungal activity against Candida lusitaniae by EUCAST method; format: functional
Method in brief: (§4)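 Broth microdilution in flat-bottom plates in RPMI 1640 with 2% glucose; inoculum 0.5 × 105 to 2.5 × 10^5 CFU/ml. MICs were read spectrophotometrically at 24 h. AMB endpoint: ≥90% growth reduction vs drug-free control well. Azole and CPF endpoint: 50% reduction in optical density. MFC was taken as the lowest concentration giving 99% killing.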

[5] = test system: Meyerozyma guilliermondii; test: Antifungal activity against Candida guilliermondii; format: functional; method in brief: as §4
Mucor hiemalis = test: Antifungal activity against Mucor hiemalis; format: functional
[6] = test system: Meyerozyma guilliermondii; test: Antifungal activity against Candida guilliermondii by EUCAST method; format: functional; method in brief: as §4
Aspergillus terreus [7] = test: Antifungal activity against Aspergillus terreus by EUCAST method; format: functional
Aspergillus flavus [8] = test: Antifungal activity against Aspergillus flavus; format: functional
Pichia kudriavzevii [9] = test: Antifungal activity against Candida krusei; format: functional
Method in brief: (§5)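 EUCAST broth microdilution for yeasts in flat-bottom plates, RPMI 1640 with 2% glucose, inoculum 0.5 × 105 to 2.5 × 10^5 CFU/ml. […] MFC is the lowest concentration giving 99% killing.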

Candida parapsilosis [10] = test: Antifungal activity against Candida parapsilosis; format: functional; details: Lodderomyces parapsilosis; method in brief: as §4
Fusarium solani = test: Antifungal activity against Fusarium solani; format: functional
Pichia kudriavzevii [11] = test: Antifungal activity against Candida krusei by EUCAST method; format: functional; method in brief: as §4
Curvularia lunata = test: Antifungal activity against Curvularia lunata; format: functional
Lichtheimia corymbifera = test: Antifungal activity against Absidia corymbifera; format: functional
Rhizopus = test: Antifungal activity against Rhizopus species; format: functional; method in brief: as §2
Aspergillus flavus [12] = test: Antifungal activity against Aspergillus flavus by EUCAST method; format: functional
Candida tropicalis [13] = test: Antifungal activity against Candida tropicalis; format: functional; method in brief: as §4
Cryptococcus gattii [14] = test: Antifungal activity against Cryptococcus neoformans var. gattii by EUCAST method; format: functional, Cryptococcus bacillisporus; method in brief: as §3
Curvularia australiensis = test: Antifungal activity against Bipolaris australiensis; format: functional
Method in brief: (§6)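 Dematiaceous fungi were tested by the EUCAST spore-forming mold reference procedure: flat-bottom microdilution plates, RPMI 1640 plus 2% glucose, inoculum 2 × 105 to 5 × 10^5 CFU/ml. Endpoints were read visually at 24 and 48 h. Polyenes and azoles: 100% growth reduction vs drug-free control. CPF: minimum effective concentration. Run in duplicate and repeated twice.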

Candida tropicalis [15] = test: Antifungal activity against Candida tropicalis by EUCAST method; format: functional; method in brief: as §4
Rhizopus arrhizus = test: Antifungal activity against Rhizopus oryzae; format: functional; method in brief: as §2
Clavispora lusitaniae [16] = test: Antifungal activity against Candida lusitaniae; format: functional; method in brief: as §4
Absidia = test: Antifungal activity against Absidia species; format: functional
Trichosporon asahii [17] = test: Antifungal activity against Trichosporon asahii by EUCAST method; format: functional; method in brief: as §1
Aspergillus fumigatus [18] = test: Antifungal activity against Aspergillus fumigatus by EUCAST method; format: functional
Cryptococcus gattii [19] = test: Antifungal activity against Cryptococcus neoformans var. gattii; format: functional, Cryptococcus bacillisporus; method in brief: as §3
Lomentospora prolificans = test: Antifungal activity against Scedosporium prolificans; format: functional; method in brief: as §2
[20] = Antifungal activity against Rhinocladiella aquaspersa; format: functional; method in brief: as §6
Trichosporon inkin [21] = test: Antifungal activity against Trichosporon inkin; format: functional; method in brief: as §1
Geotrichum candidum [22] = test: Antifungal activity against Geotrichum candidum; format: functional
[23] = Antifungal activity against Rhizopus microsporus var. oligosporus; format: functional; method in brief: as §2
Trichosporon asahii [24] = test: Antifungal activity against Trichosporon asahii; format: functional; method in brief: as §1
Candida albicans [25] = test: Antifungal activity against Candida albicans; format: functional; method in brief: as §4
Candida albicans [26] = test: Antifungal activity against Candida albicans by EUCAST method; format: functional; method in brief: as §4
Penicillium sp. = test: Antifungal activity against Penicillium species; format: functional
Nakaseomyces glabratus [27] = test: Antifungal activity against Candida glabrata by EUCAST method; format: functional; method in brief: as §4
[28] = Antifungal activity against Cryptococcus neoformans var. neoformans by EUCAST method; format: functional; details: Cryptococcus deneoformans; method in brief: as §3
Candida parapsilosis [29] = test: Antifungal activity against Candida parapsilosis by EUCAST method; format: functional; details: Lodderomyces parapsilosis; method in brief: as §4
Aspergillus niger [30] = test: Antifungal activity against Aspergillus niger by EUCAST method; format: functional
Aspergillus fumigatus [31] = test: Antifungal activity against Aspergillus fumigatus; format: functional
Cunninghamella [32] = test: Antifungal activity against Cunninghamella species by EUCAST method; format: functional
Aspergillus niger [33] = test: Antifungal activity against Aspergillus niger; format: functional
Nakaseomyces glabratus [34] = test: Antifungal activity against Candida glabrata; format: functional; method in brief: as §4
Saccharomyces cerevisiae [35] = test: Antifungal activity against Saccharomyces cerevisiae by EUCAST method; format: functional; method in brief: as §5
Geotrichum candidum [36] = test: Antifungal activity against Geotrichum candidum by EUCAST method; format: functional
Cunninghamella [37] = test: Antifungal activity against Cunninghamella species; format: functional
Mucor = test: Antifungal activity against Mucor species; format: functional
Aspergillus terreus [38] = test: Antifungal activity against Aspergillus terreus; format: functional
Rhizomucor = test: Antifungal activity against Rhizomucor species; format: functional
Talaromyces marneffei = test: Antifungal activity against Penicillium marneffei; format: functional
Scedosporium apiospermum = test: Antifungal activity against Scedosporium apiospermum; format: functional; method in brief: as §2
Fusarium oxysporum = test: Antifungal activity against Fusarium oxysporum; format: functional

With C[C@@H](c1ncncc1F)[C@](O)(Cn1cncn1)c1ccc(F)cc1F [VORICONAZOLE] as the compound, how does the MIC (Trichosporon inkin [1]) read?
Its MIC is 0.05 µg/mL (≈ 0.143 µM).

What about the MFC (Sporothrix schenckii) of the same compound?
Its MFC is greater than 8 µg/mL.

And the MFC (Saccharomyces cerevisiae [2])?
Its MFC is greater than 4 µg/mL.

And the MFC [3]?
The MFC was 0.06 µg/mL (≈ 0.172 µM).

What about the MIC (Clavispora lusitaniae [4]) of the same compound?
Its MIC is 0.07 µg/mL (≈ 0.2 µM).

What about the MFC [5] of the same compound?
The MFC was 0.25 µg/mL (≈ 0.716 µM).

And the MFC (Mucor hiemalis)?
Its MFC is greater than 8 µg/mL.

And the MIC [6]?
The MIC was 0.24 µg/mL (≈ 0.687 µM).

What about the MIC (Aspergillus terreus [7]) of the same compound?
Its MIC is 0.29 µg/mL (≈ 0.83 µM).

What about the MFC (Aspergillus flavus [8]) of the same compound?
Its MFC is 1 µg/mL (≈ 2.86 µM).

What about the MFC (Pichia kudriavzevii [9]) of the same compound?
The MFC was 0.5 µg/mL (≈ 1.43 µM).

What about the MFC (Candida parapsilosis [10]) of the same compound?
The MFC was 0.06 µg/mL (≈ 0.172 µM).

What about the MFC (Fusarium solani) of the same compound?
Its MFC is greater than 8 µg/mL.

And the MIC (Pichia kudriavzevii [11])?
Its MIC is 0.53 µg/mL (≈ 1.52 µM).

What about the MFC (Curvularia lunata) of the same compound?
Its MFC is greater than 8 µg/mL.

And the MFC (Lichtheimia corymbifera)?
Its MFC is greater than 8 µg/mL.

And the MFC (Rhizopus)?
Its MFC is greater than 8 µg/mL.

What about the MIC (Aspergillus flavus [12]) of the same compound?
Its MIC is 0.41 µg/mL (≈ 1.17 µM).

And the MFC (Candida tropicalis [13])?
Its MFC is 0.12 µg/mL (≈ 0.344 µM).

What about the MIC (Cryptococcus gattii [14]) of the same compound?
The MIC was 0.05 µg/mL (≈ 0.143 µM).

And the MFC (Curvularia australiensis)?
Its MFC is greater than 8 µg/mL.

And the MIC (Candida tropicalis [15])?
The MIC was 0.48 µg/mL (≈ 1.37 µM).

What about the MFC (Rhizopus arrhizus) of the same compound?
The MFC was greater than 8 µg/mL.

And the MFC (Clavispora lusitaniae [16])?
The MFC was 0.06 µg/mL (≈ 0.172 µM).

And the MFC (Absidia)?
The MFC was greater than 8 µg/mL.

And the MIC (Trichosporon asahii [17])?
The MIC was 0.04 µg/mL (≈ 0.115 µM).

What about the MIC (Aspergillus fumigatus [18]) of the same compound?
The MIC was 0.36 µg/mL (≈ 1.03 µM).

And the MFC (Cryptococcus gattii [19])?
Its MFC is 0.125 µg/mL (≈ 0.358 µM).

And the MFC (Lomentospora prolificans)?
Its MFC is greater than 8 µg/mL.

And the MFC [20]?
The MFC was greater than 8 µg/mL.

And the MFC (Trichosporon inkin [21])?
Its MFC is 0.03 µg/mL (≈ 0.0859 µM).

And the MFC (Geotrichum candidum [22])?
The MFC was greater than 4 µg/mL.

What about the MFC [23] of the same compound?
The MFC was greater than 8 µg/mL.

And the MFC (Trichosporon asahii [24])?
Its MFC is greater than 8 µg/mL.

What about the MFC (Candida albicans [25]) of the same compound?
Its MFC is 0.06 µg/mL (≈ 0.172 µM).

And the MIC (Candida albicans [26])?
Its MIC is 0.13 µg/mL (≈ 0.372 µM).

What about the MFC (Penicillium sp.) of the same compound?
The MFC was greater than 8 µg/mL.

And the MIC (Nakaseomyces glabratus [27])?
The MIC was 1.66 µg/mL (≈ 4.75 µM).

What about the MIC [28] of the same compound?
Its MIC is 0.05 µg/mL (≈ 0.143 µM).

What about the MIC (Candida parapsilosis [29]) of the same compound?
Its MIC is 0.08 µg/mL (≈ 0.229 µM).

And the MIC (Aspergillus niger [30])?
Its MIC is 0.33 µg/mL (≈ 0.945 µM).

And the MFC (Aspergillus fumigatus [31])?
The MFC was 0.5 µg/mL (≈ 1.43 µM).

What about the MIC (Cunninghamella [32]) of the same compound?
The MIC was greater than 8 µg/mL.

What about the MFC (Aspergillus niger [33]) of the same compound?
Its MFC is 2 µg/mL (≈ 5.73 µM).

And the MFC (Nakaseomyces glabratus [34])?
Its MFC is greater than 4 µg/mL.

What about the MIC (Saccharomyces cerevisiae [35]) of the same compound?
The MIC was 0.29 µg/mL (≈ 0.83 µM).

And the MIC (Geotrichum candidum [36])?
The MIC was 0.25 µg/mL (≈ 0.716 µM).

What about the MFC (Cunninghamella [37]) of the same compound?
Its MFC is greater than 8 µg/mL.

What about the MFC (Mucor) of the same compound?
Its MFC is greater than 8 µg/mL.

And the MFC (Aspergillus terreus [38])?
Its MFC is 1 µg/mL (≈ 2.86 µM).

And the MFC (Rhizomucor)?
Its MFC is greater than 8 µg/mL.

And the MFC (Talaromyces marneffei)?
The MFC was greater than 8 µg/mL.

What about the MFC (Scedosporium apiospermum) of the same compound?
Its MFC is greater than 8 µg/mL.

And the MFC (Fusarium oxysporum)?
Its MFC is greater than 8 µg/mL.
